The results in this text go back to ChEMBL document CHEMBL4513216, “Probing the Open Global Health Chemical Diversity Library for Multistage-Active Starting Points for Next-Generation Antimalarials” (ACS Infect Dis, 2020).

A short description of the series: Toxicity liver stage against HepG2, at 10uM. The series is classed as cell-based. On the set-up: test concentration 10 uM, cell line HepG2-A16-CD81EGFP. The note with it: human, HepG2-A16-CD81EGFP cells; read-out: INHIBITION
In outline: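 Uninfected HepG2-A16-CD81EGFP cells, 3 × 10^3 per well, 1536-well, plated on prespotted compound at 10 μM final, parasite-free screening media added to match infected plates; puromycin 10 μM positive, DMSO 0.5% negative; run in parallel with 48 h PbLuc assay at 37 °C, 5% CO2; viability by CellTiter-Glo luminescence, normalized to controls.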
As to `O=C(c1ccn(-c2cccc(F)c2)n1)N1CCCC(n2cccn2)C1` (stereo not drawn), the cytotoxicity at 10 µM is -5.25%.

Regarding `CCc1nc(C2CCCN2C(=O)CCc2nc(C3CC3)no2)no1` (stereo not drawn), the cytotoxicity at 10 µM was -2.66%.

Turning to `CCn1nc(C)c(NC(=O)c2nnn(Cc3ccccc3)c2OC)c1C`, the cytotoxicity at 10 µM came to 13.9%.

In the case of `Cc1csc(N2CCN(C(=O)c3c(C)oc(C)c3C)CC2)n1`, the cytotoxicity at 10 µM was -14%.

For `O=C(CC1CC1)N1CCC2(CCCN(CCOc3ccccc3)C2)C1` (stereo not drawn), the cytotoxicity at 10 µM is -0.861%.

As for `CCOc1cc(C)nc(N2CCN(C(=O)CN(C)C3CC3)CC2)n1`, the cytotoxicity at 10 µM was determined as 5.05%.

In the case of `CCOCc1nnc(NCc2ccsc2)o1`, the cytotoxicity at 10 µM is -0.432%.

As for `COc1ccc(-c2nc(C3(NC(=O)OC(C)(C)C)CCC3)no2)cn1`, the cytotoxicity at 10 µM amounted to 12.5%.

As to `CC(C)c1ncc2c(n1)CN(Cc1nc(-c3ccoc3)no1)CC2`, the cytotoxicity at 10 µM was -3%.

In the case of `CC(C)Sc1ccc(N2CCN(Cc3ccccn3)CC2)nn1`, the cytotoxicity at 10 µM was 2.11%.

`CN(C)C(=O)N1C[C@H]2CC[C@@H](C1)N(C(=O)c1cccc(N(C)C)c1)C2`: the cytotoxicity at 10 µM came to 0.502%.

Regarding `CNc1snc(C)c1C(=O)N1CCCC(n2nc(C)nc2C)C1` (stereo not drawn), the cytotoxicity at 10 µM was -7%.

Turning to `CCc1cc(=O)[nH]c(-c2ccc(NCCC(C)O)nc2)n1` (stereo not drawn), the cytotoxicity at 10 µM is -127%.

In the case of `CC(C)(C)CCNC(=O)c1ccc(Cl)c(NS(C)(=O)=O)c1`, the cytotoxicity at 10 µM is -3.85%.

As for `CCc1nc(CN2CCCN(C(=O)C(C)n3ccnc3)CC2)cs1` (stereo not drawn), the cytotoxicity at 10 µM was -13.8%.

Take `Cc1c(C(=O)NC2CCCOC2)nnn1-c1ccc(Cl)cc1F` (stereo not drawn): the cytotoxicity at 10 µM was determined as 8.55%.

For `CNS(=O)(=O)c1ccc(C(=O)NCCNc2ncccn2)cc1`, the cytotoxicity at 10 µM was -5.95%.

As to `COCC(C)(O)CNC(=O)Nc1cccc(OC)c1OC` (stereo not drawn), the cytotoxicity at 10 µM was -2.75%.

As to `Cc1cc(C)n(CC2CN(Cc3cc(C)on3)CCO2)n1` (stereo not drawn), the cytotoxicity at 10 µM is -9.71%.

As to `Cc1cc2nc(C(C)C)cc(NCCNc3ncccc3C)n2n1`, the cytotoxicity at 10 µM was determined as 16.9%.

For `COC(=O)c1ccc(Cn2cccc(C(F)(F)F)c2=O)c(OC)c1`, the cytotoxicity at 10 µM was found to be 8.55%.

On to `CC(=O)Nc1ccc(CN2CCOC2=O)cc1`, for which the cytotoxicity at 10 µM was -6.24%.

Take `Cc1nn(C)c(C)c1C1CCCN1CC(=O)Nc1ccncc1` (stereo not drawn): the cytotoxicity at 10 µM was -5.53%.

In the case of `COCCc1noc(CN2CCCC2c2c(C)nn(C)c2Cl)n1` (stereo not drawn), the cytotoxicity at 10 µM was -7.71%.

In the case of `CN(C(=O)CN1CCCc2cc(F)cc(F)c21)c1ccccc1`, the cytotoxicity at 10 µM was determined as 14.2%.

Take `OCCN1CCN(CC(O)c2ccc(OC(F)(F)F)cc2)CC1` (stereo not drawn): the cytotoxicity at 10 µM was -20.8%.

Regarding `CCc1nc(C)c(CN2CCOC(Cc3ccccc3Cl)C2)[nH]1` (stereo not drawn), the cytotoxicity at 10 µM is -0.527%.

`CCOCCCNC(=O)c1nc2c(s1)CCCN2c1ccc(C)nn1`: the cytotoxicity at 10 µM was 13.5%.

As for `CCCc1c(C(=O)N2CCN(Cc3ccccn3)CC2)cnn1C`, the cytotoxicity at 10 µM was -1.96%.

Take `CCOC(=O)N1CCN(c2nc(NC3CC3)c3ccccc3n2)CC1`: the cytotoxicity at 10 µM is -0.529%.

For the compound `O=C(Nc1ccc(S(=O)(=O)Nc2ccccc2)cc1)N1CCCC1`, the cytotoxicity at 10 µM came to 10.9%.

Regarding `Cc1cnn(CCNCc2ccccc2OCc2ccncc2)c1`, the cytotoxicity at 10 µM is -16.1%.

Turning to `CC(C)(C)OC(=O)N1CCN(C(=O)c2sccc2C2CC2)CC1`, the cytotoxicity at 10 µM is 2.38%.

As to `O=C(Nc1cnccn1)[C@H]1COC[C@H]2CN(C3CCCC3)C[C@H]21`, the cytotoxicity at 10 µM was -20.4%.

In the case of `O=C(Cc1cccs1)N1CCCCC1c1ccn2ccnc2n1` (stereo not drawn), the cytotoxicity at 10 µM is -6.58%.

In the case of `CC(=O)N1Cc2ccccc2OC2(CCN(C(=O)C3CCOC3)CC2)C1` (stereo not drawn), the cytotoxicity at 10 µM was 0.146%.

In the case of `CCOCC(=O)N1CC(=O)Nc2cc(Br)ccc21`, the cytotoxicity at 10 µM stood at 8.09%.

On to `O=C1C(NCc2nnc3n2CCCC3)CCN1CC(F)(F)F` (stereo not drawn), for which the cytotoxicity at 10 µM is -13.8%.

Turning to `O=C1CCCN1CCN1CCCCC1Cn1cncn1` (stereo not drawn), the cytotoxicity at 10 µM was -0.225%.

Regarding `Cc1cnn(CC2CN(CC(=O)N(C)Cc3cnn(C)c3)CCO2)c1` (stereo not drawn), the cytotoxicity at 10 µM is -18.4%.

For `O=C(CC1[C@H]2CN(Cc3ccc(F)cc3)C[C@@H]12)N1CCCC1` (stereo partly drawn), the cytotoxicity at 10 µM was -0.744%.

For the compound `Cc1noc(C)c1CN(C)c1ncnc2ccccc12`, the cytotoxicity at 10 µM is -6.4%.

Take `NCCc1cccc(CN2CCN(c3ccccc3)C(=O)C2)c1`: the cytotoxicity at 10 µM came to 3.47%.

Consider `CC(C)c1noc(CCCC(=O)NCCOc2ccccc2)n1`, for which the cytotoxicity at 10 µM stood at 1.03%.

As for `CS(=O)(=O)N1CCCCCC1c1cc(-c2ccc(F)cc2)no1` (stereo not drawn), the cytotoxicity at 10 µM is 2.97%.

Take `CN(Cc1cc2c(cc1OC(F)F)OCO2)Cc1nccn1C`: the cytotoxicity at 10 µM was -1.21%.

For `COc1cccc(-c2cccc(CN3C[C@H]4CC[C@@H](C3)N(C)C4=O)c2)c1`, the cytotoxicity at 10 µM came out at 6.98%.

On to `CC(O)CN1CCC(CN(C)Cc2cc(F)cc3cccnc23)CC1` (stereo not drawn), for which the cytotoxicity at 10 µM was -1.26%.

In the case of `Cc1nnn2c1COC(CNCc1nccs1)C2` (stereo not drawn), the cytotoxicity at 10 µM was 1.71%.

With `CSc1ncnc(NCc2cccs2)c1C#N`, the cytotoxicity at 10 µM was -0.277%.

With `O=C(O)c1cc2n(n1)CCCN(C(=O)CCc1c[nH]c3ccccc13)C2`, the cytotoxicity at 10 µM amounted to 3.77%.

Regarding `CCOC(C)c1noc(CN2CCN(Cc3ccno3)CC2)n1` (stereo not drawn), the cytotoxicity at 10 µM was determined as 7.24%.

With `CC(C)COC(C)C(=O)N1CCCC1` (stereo not drawn), the cytotoxicity at 10 µM is 2.77%.

`Cc1noc(C)c1CN1CCOC2(CCCN(c3ccccn3)C2)C1` (stereo not drawn): the cytotoxicity at 10 µM is 11.6%.

For `O=C1[C@@H]2CN(c3ncnc4[nH]ccc34)C[C@]2(C(=O)O)CN1CC1CC1`, the cytotoxicity at 10 µM came to 2.62%.

For the compound `COc1cccc2c1ccn2CC(=O)Nc1nc[nH]n1`, the cytotoxicity at 10 µM was -0.297%.

Consider `CC(C)(C)C(=O)Nc1ccc(Oc2ccsc2C(=O)O)cc1`, for which the cytotoxicity at 10 µM stood at 7.26%.

As for `CC1=N[C@@]2(CC[C@@H]3CN(C(=O)NC(C)C)C[C@@H]32)C(=O)N1CC1CC1`, the cytotoxicity at 10 µM is 7.1%.

For the compound `CC(C)(NC(=O)CCc1ccco1)c1ccc2c(c1)OCCO2`, the cytotoxicity at 10 µM is 1.44%.

On to `Cc1ccc(CN2CCOCC3(C2)CN(c2ccc(C)s2)C(=O)CO3)o1` (stereo not drawn), for which the cytotoxicity at 10 µM turned out to be 7.31%.

Take `COCCSc1ccc(-n2cccn2)nn1`: the cytotoxicity at 10 µM is -24.6%.

Regarding `COc1ccc(C)cc1C(C)NCc1cnnn1C` (stereo not drawn), the cytotoxicity at 10 µM was 0.211%.

On to `CC(CNC(=O)Nc1ccc(F)cc1Br)N1CCOCC1` (stereo not drawn), for which the cytotoxicity at 10 µM was determined as 9.21%.

Regarding `CC(C)c1nnc2n1CCN(C(=O)c1ccc(CN(C)C)cc1)C2`, the cytotoxicity at 10 µM was found to be 5.2%.

`COCCCOc1ccc(C(=O)N(Cc2cnn(C)c2)C(C)C)cn1`: the cytotoxicity at 10 µM was found to be 2.1%.

As for `Cn1ccnc1Sc1ncc(C(=O)N2CCCCC2)cc1Cl`, the cytotoxicity at 10 µM is -61%.

`Cc1cccc(C(=O)N2CCCCC2c2ccc(CN(C)C)cc2)n1` (stereo not drawn): the cytotoxicity at 10 µM was -19.5%.

For the compound `CC(C)c1ncc(CN2C[C@@H](CN3CCCN(C)CC3)[C@@H](CO)C2)cn1`, the cytotoxicity at 10 µM is -9.77%.

As for `CC(OCCCNC(=O)c1cccnc1O)c1ccccc1` (stereo not drawn), the cytotoxicity at 10 µM was 4.88%.

Regarding `CC(C)(C)c1ncc(C(=O)N2CCN(C(=O)c3ccc[nH]3)CC2)c(O)n1`, the cytotoxicity at 10 µM is -6.74%.

In the case of `Cc1nn(C)c2nc(NC(C)c3n[nH]c(=O)[nH]3)sc12` (stereo not drawn), the cytotoxicity at 10 µM was 4.91%.

As to `Cc1ccc(CN2C[C@@H]3COC[C@@H](NS(C)(=O)=O)[C@@H]3C2)o1`, the cytotoxicity at 10 µM was -8.52%.

On to `NC(=O)c1ccc(N2CCN(Cc3cccc4nsnc34)CC2)nc1`, for which the cytotoxicity at 10 µM amounted to 34.1%.

For the compound `CNC(=O)CCc1cccc(C2CCCN(c3cc(C)ncn3)C2)n1` (stereo not drawn), the cytotoxicity at 10 µM was found to be 1.58%.

Turning to `COc1cccc2c1OCC(CNC(=O)Cn1ccnc1C)C2` (stereo not drawn), the cytotoxicity at 10 µM is -150%.

As for `CCn1nc(C)c2nc(C(C)C)nc(NCCCO)c21`, the cytotoxicity at 10 µM was determined as 6.48%.

Consider `Cn1cnc2c1CCN(CCOc1ccc3c(c1)CCC(=O)N3)C2`, for which the cytotoxicity at 10 µM was -4.48%.

As to `CCOCCCC(=O)NS(=O)(=O)c1ccc(C)s1`, the cytotoxicity at 10 µM is 10%.

With `Cc1nn(C)c2c(N3CCN(C(=O)C4CCC4)CC3)ncnc12`, the cytotoxicity at 10 µM came to 1.78%.

On to `O=C(c1ccc(N2CCCC2)nn1)N1CCCC(n2ccnc2)C1` (stereo not drawn), for which the cytotoxicity at 10 µM is -16.2%.

Take `CCN1CCc2nc(N3CCOCC3)nc(NC(C)C)c2C1`: the cytotoxicity at 10 µM was -112%.

In the case of `CCN(CC1CN(Cc2cccnc2)CCO1)c1cccnn1` (stereo not drawn), the cytotoxicity at 10 µM was -14%.

Turning to `COc1cccc2ccn(CCC(=O)N3CCCC(C(=O)O)C3)c12` (stereo not drawn), the cytotoxicity at 10 µM was -9.42%.

For the compound `CCOC(=O)c1nc(COc2c(C)occc2=O)no1`, the cytotoxicity at 10 µM amounted to 3.79%.

As to `CC(C)Nc1nc(C(=O)Nc2ccccn2)cs1`, the cytotoxicity at 10 µM is 5.15%.

As for `Cc1cc(NC(=O)Cn2nc(C)c(C#N)c2N)ccc1Br`, the cytotoxicity at 10 µM was -6.58%.

For `COc1ncccc1CNC(=O)CN1CCCCCC1=O`, the cytotoxicity at 10 µM is -10.4%.

As to `Cc1ccccc1C(NC(=O)NCC1(O)CCC1)C1CC1` (stereo not drawn), the cytotoxicity at 10 µM is -3.03%.

For `CS(=O)(=O)NC1CCCN(C(=O)NCc2cccc(F)c2)C1` (stereo not drawn), the cytotoxicity at 10 µM is -18.8%.

As for `COc1ccccc1C1CNC(=O)c2nc(-c3nccn3C)[nH]c2C1` (stereo not drawn), the cytotoxicity at 10 µM was 4.2%.

As to `CNc1nc(C2CCCN(C(=O)C(C)C)C2)nc2c1CN(C)CC2` (stereo not drawn), the cytotoxicity at 10 µM was -16.3%.

Turning to `c1ccc2c3c([nH]c2c1)CN(Cc1cc2n(n1)CCNC2)CC3`, the cytotoxicity at 10 µM stood at 3.06%.

On to `CN1CCC(N(C)CCC(=O)N2CCN(Cc3cccc(F)c3)CC2)C1` (stereo not drawn), for which the cytotoxicity at 10 µM was -3.41%.

As for `CCc1n[nH]c(C2CN(C(=O)c3cnc(C)nc3CC)CCO2)n1` (stereo not drawn), the cytotoxicity at 10 µM was -3.39%.

In the case of `CC(=O)NCCC(=O)NCc1cccnc1-n1cnc2ccccc21`, the cytotoxicity at 10 µM was -14.2%.

As for `CN(C)c1nccc(C2CCN(c3ncccn3)CC2)n1`, the cytotoxicity at 10 µM stood at 0.59%.

With `O=C(CCCNC(=O)c1cnccn1)Nc1ncc[nH]1`, the cytotoxicity at 10 µM is -41.9%.

With `N#Cc1cccc(N2CCCC(CO)(Cc3ccccc3F)C2)n1` (stereo not drawn), the cytotoxicity at 10 µM stood at 1.54%.
